Source: ChEMBL document CHEMBL4364301 (Eur J Med Chem, 2019)
Activity calls are given as the source filed them. The calls are words filed in the database; no cut-off is given here.

Key:
CWR22R [1] = test: Antitumor activity against human 22Rv1 cells xenografted in NMRI mouse assessed as tumor volume quadrupling time at […] administered on day 7 and 14 (reference value: 6.2 day); type: functional
CWR22R [2] = test: Antitumor activity against human 22Rv1 cells xenografted in NMRI mouse assessed as reduction of tumor volume at […] administered on day 7 and 14 and measured on day 10; type: functional, organism-based
[3] = Toxicity in NMRI mouse xenografted with human 22Rv1 cells assessed as body weight loss at 15 mg/kg, ip administered on day 7 and 14 and measured on day 49; type: organism-based; conditions: in vivo
CWR22R [4] = test: Antitumor activity against human 22Rv1 cells xenografted in NMRI mouse assessed as inhibition of tumor growth by measuring T/C value at 15 mg/kg, iv administered on day 7 and 14 and measured on day 14; type: functional
How it was run: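 Male NMRI nu/nu mice, delivered at 4–6 weeks and quarantined at least 1 week, were implanted in the hind flank with cultured 22Rv1 cells. Mice were randomised at 80–200 mm³ tumour volume. Dosing was 15 mg/kg i.v. in 0.9% saline, given as three weekly treatments; controls received vehicle. Caliper tumour volumes were taken twice weekly, with T/C from group median relative tumour volumes, doubling/quadrupling times and body weight recorded.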

[5] = Toxicity in NMRI mouse xenografted with human 22Rv1 cells assessed as survival rate at 15 mg/kg, ip administered on day 7 and 14 and measured on day 49; type: organism-based; conditions: in vivo
CWR22R [6] = test: Antitumor activity against human 22Rv1 cells xenografted in NMRI mouse assessed as reduction of tumor volume at […] administered on day 7 and 14 and measured on day 20; type: functional, organism-based
CWR22R [7] = test: Antitumor activity against human 22Rv1 cells xenografted in NMRI mouse assessed as tumor volume doubling time at […] administered on day 7 and 14 (reference value: 2.7 day); type: functional
DU-145 [8] = test: Antiproliferative activity against human DU145 cells assessed as reduction in cell growth incubated for 96 hrs by propidium iodide based 2D monolayer assay; type: functional
How it was run: (§1)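 After 24 h recovery, compound in medium or medium alone (control wells) was added at 10 half-log concentrations from 0.0032 to 100 µM, in triplicate, with at most 0.3% DMSO. After 96 h, wells were PBS-washed, stained with 7 µg/ml PI and 0.1% Triton X-100, and fluorescence read at 530/620 nm. IC50 came from a 4-parameter fit, geometric mean.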

CWR22R [9] = test: Antiproliferative activity against human 22Rv1 cells assessed as T/C value at 1 x 10^2 uM incubated for 96 hrs by propidium iodide based 2D monolayer assay; type: functional
How it was run: (§2)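 Cells were kept in RPMI 1640 with 25 mM HEPES, 10% FCS and gentamicin at 37 °C under 5% CO2, and plated at 4,000-20,000 cells/well. After 24 h recovery, compound in medium or medium alone (control wells) was added at 10 half-log concentrations from 0.0032 to 100 µM, in triplicate, with at most 0.3% DMSO. After 96 h, wells were PBS-washed, stained with 7 µg/ml PI and 0.1% Triton X-100, and fluorescence read at 530/620 nm. IC50 came from a 4-parameter fit, geometric mean.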

LNCaP [10] = test: Antiproliferative activity against human LNCAP cells assessed as T/C value at 3.2 x 10^-2 uM incubated for 96 hrs by propidium iodide based 2D monolayer assay; type: functional; how it was run: as §2
VCaP [11] = test: Antiproliferative activity against human VCaP cells assessed as reduction in cell growth incubated for 96 hrs by propidium iodide based 2D monolayer assay; type: functional
How it was run: (§3)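 VCaP cells in RPMI 1640 with 10% FCS at 37 °C, 5% CO2, seeded 4,000–20,000 cells/well and left 24 h before dosing. Compounds from DMSO stocks were diluted in half-log steps in medium, 10 concentrations 0.0032–100 μM, triplicate wells, max 0.3% DMSO. After 96 h, cells were washed, stained with 7 μg/ml propidium iodide plus 0.1% Triton X-100 for 1–2 h at room temperature, and fluorescence read at ex 530/em 620 nm.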

LNCaP [12] = test: Antiproliferative activity against human LNCAP cells assessed as T/C value at 1 x 10^-1 uM incubated for 96 hrs by propidium iodide based 2D monolayer assay; type: functional; how it was run: as §2
VCaP [13] = test: Antiproliferative activity against human VCaP cells assessed as T/C value at 1 x 10^2 uM incubated for 96 hrs by propidium iodide based 2D monolayer assay; type: functional; how it was run: as §2
LNCaP [14] = test: Antiproliferative activity against human LNCAP cells assessed as T/C value at 1 x 10^-2 uM incubated for 96 hrs by propidium iodide based 2D monolayer assay; type: functional; how it was run: as §2
CWR22R [15] = test: Antiproliferative activity against human 22Rv1 cells assessed as T/C value at 1 x 10^-1 uM incubated for 96 hrs by propidium iodide based 2D monolayer assay; type: functional; how it was run: as §2
VCaP [16] = test: Antiproliferative activity against human VCaP cells assessed as T/C value at 1 x 10^-1 uM incubated for 96 hrs by propidium iodide based 2D monolayer assay; type: functional; how it was run: as §2
LNCaP [17] = test: Antiproliferative activity against human LNCAP cells assessed as T/C value at 3.2 uM incubated for 96 hrs by propidium iodide based 2D monolayer assay; type: functional; how it was run: as §2
CWR22R [18] = test: Antiproliferative activity against human 22Rv1 cells assessed as T/C value at 3.2 x 10^1 uM incubated for 96 hrs by propidium iodide based 2D monolayer assay; type: functional; how it was run: as §2
DU-145 [19] = test: Antiproliferative activity against human DU145 cells assessed as T/C value at 3.2 uM incubated for 96 hrs by propidium iodide based 2D monolayer assay; type: functional; how it was run: as §2
VCaP [20] = test: Antiproliferative activity against human VCaP cells assessed as T/C value at 1 x 10^-2 uM incubated for 96 hrs by propidium iodide based 2D monolayer assay; type: functional; how it was run: as §2
DU-145 [21] = test: Antiproliferative activity against human DU145 cells assessed as T/C value at 1 x 10^2 uM incubated for 96 hrs by propidium iodide based 2D monolayer assay; type: functional; how it was run: as §2
CWR22R [22] = test: Antiproliferative activity against human 22Rv1 cells assessed as T/C value at 1 uM incubated for 96 hrs by propidium iodide based 2D monolayer assay; type: functional; how it was run: as §2
CWR22R [23] = test: Antiproliferative activity against human 22Rv1 cells assessed as reduction in cell growth incubated for 96 hrs by propidium iodide based 2D monolayer assay; type: functional; how it was run: as §1
VCaP [24] = test: Antiproliferative activity against human VCaP cells assessed as T/C value at 1 uM incubated for 96 hrs by propidium iodide based 2D monolayer assay; type: functional; how it was run: as §2
VCaP [25] = test: Antiproliferative activity against human VCaP cells assessed as T/C value at 3.2 x 10^1 uM incubated for 96 hrs by propidium iodide based 2D monolayer assay; type: functional; how it was run: as §3
LNCaP [26] = test: Antiproliferative activity against human LNCAP cells assessed as reduction in cell growth incubated for 96 hrs by propidium iodide based 2D monolayer assay; type: functional; how it was run: as §1
VCaP [27] = test: Antiproliferative activity against human VCaP cells assessed as T/C value at 3.2 x 10^-3 uM incubated for 96 hrs by propidium iodide based 2D monolayer assay; type: functional; how it was run: as §3
CWR22R [28] = test: Antiproliferative activity against human 22Rv1 cells assessed as T/C value at 3.2 uM incubated for 96 hrs by propidium iodide based 2D monolayer assay; type: functional; how it was run: as §2
LNCaP [29] = test: Antiproliferative activity against human LNCAP cells assessed as T/C value at 3.2 x 10^-1 uM incubated for 96 hrs by propidium iodide based 2D monolayer assay; type: functional; how it was run: as §2
LNCaP [30] = test: Antiproliferative activity against human LNCAP cells assessed as T/C value at 1 x 10^1 uM incubated for 96 hrs by propidium iodide based 2D monolayer assay; type: functional; how it was run: as §2
CWR22R [31] = test: Antiproliferative activity against human 22Rv1 cells assessed as T/C value at 1 x 10^-2 uM incubated for 96 hrs by propidium iodide based 2D monolayer assay; type: functional; how it was run: as §2
VCaP [32] = test: Antiproliferative activity against human VCaP cells assessed as T/C value at 3.2 x 10^-2 uM incubated for 96 hrs by propidium iodide based 2D monolayer assay; type: functional; how it was run: as §3
LNCaP [33] = test: Antiproliferative activity against human LNCAP cells assessed as T/C value at 3.2 x 10^1 uM incubated for 96 hrs by propidium iodide based 2D monolayer assay; type: functional; how it was run: as §2
VCaP [34] = test: Antiproliferative activity against human VCaP cells assessed as T/C value at 3.2 x 10^-1 uM incubated for 96 hrs by propidium iodide based 2D monolayer assay; type: functional; how it was run: as §3
DU-145 [35] = test: Antiproliferative activity against human DU145 cells assessed as T/C value at 3.2 x 10^1 uM incubated for 96 hrs by propidium iodide based 2D monolayer assay; type: functional; how it was run: as §2
LNCaP [36] = test: Antiproliferative activity against human LNCAP cells assessed as T/C value at 3.2 x 10^-3 uM incubated for 96 hrs by propidium iodide based 2D monolayer assay; type: functional; how it was run: as §2
CWR22R [37] = test: Antiproliferative activity against human 22Rv1 cells assessed as T/C value at 3.2 x 10^-2 uM incubated for 96 hrs by propidium iodide based 2D monolayer assay; type: functional; how it was run: as §2
CWR22R [38] = test: Antiproliferative activity against human 22Rv1 cells assessed as T/C value at 3.2 x 10^-3 uM incubated for 96 hrs by propidium iodide based 2D monolayer assay; type: functional; how it was run: as §2
LNCaP [39] = test: Antiproliferative activity against human LNCAP cells assessed as T/C value at 1 x 10^2 uM incubated for 96 hrs by propidium iodide based 2D monolayer assay; type: functional; how it was run: as §2
VCaP [40] = test: Antiproliferative activity against human VCaP cells assessed as T/C value at 3.2 uM incubated for 96 hrs by propidium iodide based 2D monolayer assay; type: functional; how it was run: as §2
VCaP [41] = test: Antiproliferative activity against human VCaP cells assessed as T/C value at 1 x 10^1 uM incubated for 96 hrs by propidium iodide based 2D monolayer assay; type: functional; how it was run: as §2
LNCaP [42] = test: Antiproliferative activity against human LNCAP cells assessed as T/C value at 1 uM incubated for 96 hrs by propidium iodide based 2D monolayer assay; type: functional; how it was run: as §2
CWR22R [43] = test: Antiproliferative activity against human 22Rv1 cells assessed as T/C value at 3.2 x 10^-1 uM incubated for 96 hrs by propidium iodide based 2D monolayer assay; type: functional; how it was run: as §2

CC(=O)O[C@@]12CO[C@@H]1C[C@H](O)[C@@]1(C)C(=O)[C@H](O)C3=C(C)[C@@H](OC(=O)[C@H](O)[C@@H](NC(=O)OC(C)(C)C)c4ccccc4)C[C@@](O)([C@@H](OC(=O)c4ccccc4)[C@H]21)C3(C)C [DOCETAXEL ANHYDROUS]
Time (CWR22R [1]): 43.2 days | Activity (CWR22R [2]): Active | Activity [3]: 19.8% | T/C (CWR22R [4]): 22.4% | survival at 49 day [5]: 100% | Activity (CWR22R [6]): Active | Time (CWR22R [7]): 6.3 days

CNC(=O)c1ccc(N2C(=S)N(c3ccc(C#N)c(C(F)(F)F)c3)C(=O)C2(C)C)cc1F [ENZALUTAMIDE]
Activity (DU-145 [8]): Dose-dependent effect | IC50 (DU-145 [8]; DU-145, 96 h): 32.3 µM | IC70 (DU-145 [8]; DU-145, 96 h): 71.1 µM | T/C (CWR22R [9]): 13% | T/C (LNCaP [10]): 100% | Activity (VCaP [11]): Dose-dependent effect | IC50 (VCaP [11]): 53 µM | IC70 (VCaP [11]): > 100 µM | T/C (LNCaP [12]): 89% | T/C (VCaP [13]): 44% | T/C (LNCaP [14]): 92% | T/C (CWR22R [15]): 93% | T/C (VCaP [16]): 101% | T/C (LNCaP [17]): 69% | T/C (CWR22R [18]): 57% | T/C (DU-145 [19]): 120% | T/C (VCaP [20]): 106% | T/C (DU-145 [21]): 19% | T/C (CWR22R [22]): 93% | Activity (CWR22R [23]): Dose-dependent effect | IC70 (CWR22R [23]; 22Rv1, 96 h): 36.5 µM | T/C (VCaP [24]): 85% | T/C (VCaP [25]): 85% | Activity (LNCaP [26]): Dose-dependent effect | IC70 (LNCaP [26]): 31.7 µM | T/C (VCaP [27]): 106% | T/C (CWR22R [28]): 88% | T/C (LNCaP [29]): 77% | T/C (LNCaP [30]): 57% | T/C (CWR22R [31]): 98% | T/C (VCaP [32]): 104% | T/C (LNCaP [33]): 28% | T/C (VCaP [34]): 88% | T/C (DU-145 [35]): 84% | T/C (LNCaP [36]): 101% | T/C (CWR22R [37]): 99% | T/C (CWR22R [38]): 96% | T/C (LNCaP [39]): 6% | T/C (VCaP [40]): 85% | T/C (VCaP [41]): 85% | T/C (LNCaP [42]): 65% | T/C (CWR22R [43]): 96%
